What was measured:
[1] = target: Adrenergic receptor alpha-2 (Rattus norvegicus) (UniProt P22086+P19328+P22909); assay: Antagonism at alpha-2 adrenergic receptor, determined as dose required to produce a two fold shift of the dose-response curve to UK-14304 on the twitch response in rat vas deferens; assay type: functional, tissue-based
Procedure, shortened: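 Pithed rats, iv. Antagonist given before a cumulative dose-response curve to UK-14,304 on the vas deferens twitch response. DR2 is the antagonist dose (μg/kg) giving a twofold shift of the curve. Separate groups of rats (n = 4-6).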

[2] = target: Adrenergic receptor alpha-1 (Rattus norvegicus) (UniProt P15823+P23944+P43140); assay: Agonism at alpha-1 adrenergic receptor, determined as the dose required to produce a two fold shift of the cirazoline on diastolic blood pressure.; assay type: functional, tissue-based; conditions: Artery
Rattus norvegicus [3] = assay: In vivo ED40 is the raising diastolic blood pressure by 40 mm Hg in pithed rats. (postjunctional); assay type: functional; conditions: Artery
Procedure, shortened: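 Pithed rats, compound given iv in cumulative doses. ED40 is the dose (μg/kg) raising diastolic blood pressure by 40 mmHg. Separate groups of rats (n = 4-6).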

Rattus norvegicus [4] = assay: In vivo antagonist dose producing two fold shift of cirazoline in pithed rats. (postjunctional); AG- agonist; assay type: functional, organism-based; conditions: filed as agonist
Procedure, shortened: (§1)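 Pithed rats, iv. Antagonist given before a cumulative dose-response curve to cirazoline on diastolic blood pressure. DR2 is the antagonist dose (μg/kg) giving a twofold rightward shift. Separate groups of rats (n = 4-6).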

Rattus norvegicus [5] = assay: In vivo dose required to inhibit vas deferens contraction by 25% after pretreatment with prazosin in pithed rats. (prejunctional); ant- antagonist; assay type: functional, organism-based; conditions: filed as antagonist
Procedure, shortened: (§2)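 Pithed rats pretreated with prazosin (1 mg/kg). Compound given iv in cumulative doses. ED25 is the dose (μg/kg) inhibiting vas deferens contraction by 25%. Separate groups of rats (n = 4-6).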

[6] = target: T1, Adrenergic receptor alpha-1 (Rattus norvegicus, UniProt P15823+P23944+P43140); assay: Inhibition of saturable binding of [3H]prazosin to alpha1-site in rat cerebral cortical membranes.; assay type: cell membranes, Membrane
T1 sequence (P15823 whole entry): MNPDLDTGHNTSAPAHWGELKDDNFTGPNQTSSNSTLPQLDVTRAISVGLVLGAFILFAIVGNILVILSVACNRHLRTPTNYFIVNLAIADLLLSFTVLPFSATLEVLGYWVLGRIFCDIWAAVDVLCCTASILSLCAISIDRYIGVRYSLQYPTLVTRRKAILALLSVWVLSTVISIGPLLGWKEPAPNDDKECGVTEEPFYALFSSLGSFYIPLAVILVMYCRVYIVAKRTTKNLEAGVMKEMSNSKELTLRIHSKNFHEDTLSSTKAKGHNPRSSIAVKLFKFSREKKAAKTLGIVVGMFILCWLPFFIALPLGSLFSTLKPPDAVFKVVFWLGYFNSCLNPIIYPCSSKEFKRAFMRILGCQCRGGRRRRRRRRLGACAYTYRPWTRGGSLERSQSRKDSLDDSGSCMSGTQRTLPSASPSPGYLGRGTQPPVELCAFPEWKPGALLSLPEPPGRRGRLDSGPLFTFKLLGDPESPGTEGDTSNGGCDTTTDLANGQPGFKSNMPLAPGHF
T1 sequence (P23944 whole entry): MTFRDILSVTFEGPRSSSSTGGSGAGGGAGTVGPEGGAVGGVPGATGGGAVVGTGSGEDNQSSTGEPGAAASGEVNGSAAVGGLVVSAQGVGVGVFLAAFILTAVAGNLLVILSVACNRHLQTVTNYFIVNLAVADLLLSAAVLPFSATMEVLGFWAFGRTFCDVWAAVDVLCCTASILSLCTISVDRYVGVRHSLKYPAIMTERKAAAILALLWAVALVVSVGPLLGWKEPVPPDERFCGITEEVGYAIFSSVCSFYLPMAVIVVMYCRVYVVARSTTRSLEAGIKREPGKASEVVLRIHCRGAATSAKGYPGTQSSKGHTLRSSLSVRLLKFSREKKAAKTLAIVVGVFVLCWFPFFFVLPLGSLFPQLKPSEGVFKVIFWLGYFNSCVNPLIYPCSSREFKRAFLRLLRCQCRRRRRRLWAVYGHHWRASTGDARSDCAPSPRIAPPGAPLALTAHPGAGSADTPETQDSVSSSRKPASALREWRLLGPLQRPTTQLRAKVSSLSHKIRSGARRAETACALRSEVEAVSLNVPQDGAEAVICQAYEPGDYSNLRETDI
T1 sequence (P43140 whole entry): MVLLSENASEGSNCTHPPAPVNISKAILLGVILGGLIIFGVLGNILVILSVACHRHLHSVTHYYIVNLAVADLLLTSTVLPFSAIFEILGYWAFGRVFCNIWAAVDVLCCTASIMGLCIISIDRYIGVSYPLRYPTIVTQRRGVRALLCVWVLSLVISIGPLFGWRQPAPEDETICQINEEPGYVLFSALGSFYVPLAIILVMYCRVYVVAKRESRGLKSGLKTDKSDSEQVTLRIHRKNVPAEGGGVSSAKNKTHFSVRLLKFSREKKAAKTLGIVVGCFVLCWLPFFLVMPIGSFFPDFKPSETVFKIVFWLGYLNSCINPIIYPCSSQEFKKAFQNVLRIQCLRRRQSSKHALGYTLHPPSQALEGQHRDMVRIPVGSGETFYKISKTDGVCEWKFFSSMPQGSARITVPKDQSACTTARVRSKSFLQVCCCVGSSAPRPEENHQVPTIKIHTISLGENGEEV

[7] = target: T2, Adrenergic receptor alpha-2 (Rattus norvegicus, UniProt P22086+P19328+P22909); assay: Inhibition of saturable binding of [3H]idazoxan to alpha2-site in rat cerebral cortical membranes.; assay type: cell membranes, Membrane
T2 sequence (P22086 whole entry): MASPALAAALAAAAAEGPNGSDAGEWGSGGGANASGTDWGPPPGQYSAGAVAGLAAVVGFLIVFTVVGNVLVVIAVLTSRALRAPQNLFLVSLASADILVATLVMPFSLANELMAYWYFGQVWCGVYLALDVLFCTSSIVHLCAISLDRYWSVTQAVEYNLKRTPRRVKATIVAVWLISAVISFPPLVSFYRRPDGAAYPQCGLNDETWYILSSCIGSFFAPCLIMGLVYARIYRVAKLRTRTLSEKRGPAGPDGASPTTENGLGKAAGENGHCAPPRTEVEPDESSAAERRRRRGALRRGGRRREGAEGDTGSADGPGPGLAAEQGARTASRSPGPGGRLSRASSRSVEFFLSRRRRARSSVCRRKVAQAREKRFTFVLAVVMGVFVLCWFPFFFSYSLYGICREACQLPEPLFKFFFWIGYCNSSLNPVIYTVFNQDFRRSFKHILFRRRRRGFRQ
T2 sequence (P19328 whole entry): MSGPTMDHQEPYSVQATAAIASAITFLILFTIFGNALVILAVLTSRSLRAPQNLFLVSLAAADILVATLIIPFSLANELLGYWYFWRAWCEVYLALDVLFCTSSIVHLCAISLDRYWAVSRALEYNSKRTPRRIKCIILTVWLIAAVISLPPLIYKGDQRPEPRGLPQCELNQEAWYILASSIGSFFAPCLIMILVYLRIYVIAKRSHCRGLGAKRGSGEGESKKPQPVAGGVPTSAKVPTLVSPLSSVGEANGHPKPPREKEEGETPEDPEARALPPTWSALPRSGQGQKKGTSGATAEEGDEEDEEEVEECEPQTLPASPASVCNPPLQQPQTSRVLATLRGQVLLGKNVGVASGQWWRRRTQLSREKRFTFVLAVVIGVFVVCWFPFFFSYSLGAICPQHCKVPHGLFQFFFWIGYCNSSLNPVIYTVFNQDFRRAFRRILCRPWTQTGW
T2 sequence (P22909 whole entry): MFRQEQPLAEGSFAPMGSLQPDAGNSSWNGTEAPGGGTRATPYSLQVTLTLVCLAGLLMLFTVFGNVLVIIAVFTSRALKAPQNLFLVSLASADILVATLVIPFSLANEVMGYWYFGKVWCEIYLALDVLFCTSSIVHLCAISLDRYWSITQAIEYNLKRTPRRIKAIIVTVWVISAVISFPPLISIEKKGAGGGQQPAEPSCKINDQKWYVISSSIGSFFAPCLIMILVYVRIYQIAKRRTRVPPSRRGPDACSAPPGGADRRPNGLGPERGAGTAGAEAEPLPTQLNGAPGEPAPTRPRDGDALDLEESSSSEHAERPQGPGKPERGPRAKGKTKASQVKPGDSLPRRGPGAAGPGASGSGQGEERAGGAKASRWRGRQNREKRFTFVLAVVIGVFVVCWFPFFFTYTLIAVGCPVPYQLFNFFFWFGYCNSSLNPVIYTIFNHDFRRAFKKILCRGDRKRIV

Rattus norvegicus [8] = assay: In vivo antagonist dose producing two fold shift of UK-14,304 in pithed rats. (prejunctional)
[9] = system: Adrenergic receptor alpha-2 (Rattus norvegicus); assay: Agonism at alpha-2 adrenergic receptor, determined as dose required to produce a two fold shift of the cumulative dose-response curve to UK-14304 on the twitch response in rat vas deferens.
Rattus norvegicus [10] = assay: In vivo antagonist dose producing two fold shift of cirazoline in pithed rats. (postjunctional);AG- agonist; assay type: functional, organism-based; conditions: filed as agonist; procedure, shortened: as §1
[11] = target: T1, Adrenergic receptor alpha-1; assay: Inhibition of saturable binding of [3H]prazosin to alpha-1 adrenergic receptor site in rat cerebral cortical membranes.; assay type: cell membranes, Membrane
Rattus norvegicus [12] = assay: In vivo antagonist dose producing two fold shift of cirazoline in pithed rats. […]; assay type: functional
Rattus norvegicus [13] = assay: In vivo dose required to inhibit vas deferens contraction by 25% after pretreatment with prazosin in pithed rats. (prejunctional); assay type: functional; procedure, shortened: as §2
Rattus norvegicus [14] = assay: In vivo antagonist dose producing two fold shift of cirazoline in pithed rats. (postjunctional)
Rattus norvegicus [15] = assay: In vivo antagonist dose producing two fold shift of cirazoline in pithed rats. (postjunctional); assay type: functional
Procedure, shortened: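 Pithed rats, separate groups (n = 4-6). Cirazoline cumulative dose-response on diastolic blood pressure (postjunctional α1) was recorded with and without antagonist given iv. The antagonist dose (μg/kg, iv) giving a twofold rightward shift of the cirazoline curve was reported as DR2.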

| Structure (SMILES) | Prejunctional antagonist potency [1] | Postjunctional agonist potency [2] | ED40 (Rattus norvegicus [3]) | ED40 (Rattus norvegicus [4]) | ED25 (Rattus norvegicus [5]) | Ki [6] | Ki [7] | DR2 (Rattus norvegicus [8]) | Prejunctional agonist potency [9] | ED40 (Rattus norvegicus [10]) | Ki [11] | ED40 (Rattus norvegicus [12]) | ED25 (Rattus norvegicus [13]) | DR2 (Rattus norvegicus [14]) | DR2 (Rattus norvegicus [15]) |
| --- | --- | --- | --- | --- | --- | --- | --- | --- | --- | --- | --- | --- | --- | --- | --- |
| Cl.c1ccc(N2c3ccccc3CC2C2=NCCN2)cc1 (centres undefined) | 0.5 | 5.3 | 1.1 µg/kg | Agonist | Antagonist | 8.4 nM | 3 nM | 0.0094 mg/kg | 0 | – | – | – | – | – | – |
| CCCN1c2ccccc2CC1C1=NCCN1 (centres undefined) | 3.2 | 3.9 | 3.8 µg/kg | Agonist | Antagonist | 3.7 nM | 0.96 nM | 0.0071 mg/kg | 0 | – | – | – | – | – | – |
| CN1c2cccc(Cl)c2CC1C1=NCCN1.Cl (centres undefined) | 10 | 17 | 0.2 µg/kg | – | Antagonist | – | 0.16 nM | 0.0024 mg/kg | 0.29 | Agonist | 13.1 nM | – | – | – | – |
| CCN1c2ccccc2CC1C1=NCCN1 (centres undefined) | 9.1 | 1.4 | 3.3 µg/kg | Agonist | Antagonist | 3.72 nM | 0.24 nM | 0.0016 mg/kg | 0 | – | – | – | – | – | – |
| CN1c2ccccc2CC1C1=NCCN1 (centres undefined) | 5.5 | 3.8 | 0.5 µg/kg | – | – | – | 0.69 nM | – | 0.77 | Agonist | 3.86 nM | 3.7 µg/kg | 4.1 µg/kg | – | – |
| CCN1c2cccc(Cl)c2CC1C1=NCCN1 (centres undefined) | 8 | 4.4 | 0.8 µg/kg | Agonist | Antagonist | 1.9 nM | 0.42 nM | 0.0015 mg/kg | 0.51 | – | – | – | – | – | – |
| c1ccc2c(c1)OCC(C1=NCCN1)O2 (centres undefined) [IDAZOXAN] | – | – | 65.5 µg/kg | – | – | – | – | 0.0202 mg/kg | – | – | – | – | – | 1.43 mg/kg | – |
| COc1cc2nc(N3CCN(C(=O)c4ccco4)CC3)nc(N)c2cc1OC [PRAZOSIN] | – | – | – | – | – | – | – | 5.44 mg/kg | – | – | – | – | – | – | 0.0094 mg/kg |

Reference: ChEMBL document CHEMBL1124112, “Indoline analogues of idazoxan: potent alpha 2-antagonists and alpha 1-agonists” (J Med Chem, 1988)
